The record followed here is ChEMBL document CHEMBL3813630, “Coumarin carboxylic acids as monocarboxylate transporter 1 inhibitors: In vitro and in vivo studies as potential anticancer agents” (Bioorg Med Chem Lett, 2016).

Data set [1] is described as follows: Cytotoxicity against mouse GL261 cells expressing luc2 assessed as reduction in cell viability after 72 hrs by MTT assay. Type of data set: functional, cell-based. The note with it: GL261, 72 h. A digest of the protocol:
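GL261-luc2 cells grown in DMEM, 10% FBS, 50 μg/mL geneticin, penicillin-streptomycin; 5 × 10^3 cells/well, 24 h at 37 °C, 5% CO2, then compound in replicate for 72 h.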
(Tetrazolium assays rely on reduction of a dye to a coloured formazan, in cell work by metabolically active cells.)

The subject of data set [2] is MDA-MB-231. Description: Cytotoxicity against human MDA-MB-231 cells expressing luc2 assessed as reduction in cell viability after 72 hrs by MTT assay. Type of data set: functional, cell-based. Particulars: MDA-MB-231, 72 h. The gist of the method:
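MDA-MB-231 cells grown in DMEM, 10% FBS, penicillin-streptomycin; 5 × 10^3 cells/well, 24 h at 37 °C, 5% CO2, then compound in replicate for 72 h.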

The target in data set [3] is T1, Monocarboxylate transporter 1 (Rattus norvegicus, UniProt P53987).
T1 sequence (P53987 whole entry): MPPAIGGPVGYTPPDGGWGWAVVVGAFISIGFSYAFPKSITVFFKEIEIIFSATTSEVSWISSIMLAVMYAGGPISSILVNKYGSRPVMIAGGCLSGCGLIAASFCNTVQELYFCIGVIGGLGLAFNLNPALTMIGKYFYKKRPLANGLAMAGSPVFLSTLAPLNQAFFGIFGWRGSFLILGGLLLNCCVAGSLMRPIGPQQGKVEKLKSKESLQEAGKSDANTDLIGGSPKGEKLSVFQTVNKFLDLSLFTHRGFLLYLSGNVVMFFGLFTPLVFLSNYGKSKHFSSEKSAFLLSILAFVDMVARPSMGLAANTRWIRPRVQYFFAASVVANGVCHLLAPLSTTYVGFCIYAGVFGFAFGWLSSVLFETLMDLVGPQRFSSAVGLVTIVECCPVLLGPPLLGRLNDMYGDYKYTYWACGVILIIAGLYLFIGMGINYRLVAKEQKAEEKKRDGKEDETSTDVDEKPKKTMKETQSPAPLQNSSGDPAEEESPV
Kind of data set: Inhibition of MCT1 in rat brain endothelial 4 cells assessed as L-[14C]-Lactate Uptake after 15 mins by scintillation spectrometric analysis. Type of data set: cell-based.

In data set [4] the test system is Mus musculus. Description: Toxicity in CD-1 mouse assessed as mortality at 20 mg/kg, ip qd. The note with it: in vivo. The format is organism-based. A digest of the protocol:
(§1)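 Healthy CD-1 mice were dosed once daily, either 20 mg/kg ip or 100 mg/kg by oral gavage. Control mice received vehicle (10% DMSO in saline). Animals were monitored for mortality, body weight change and apparent side effects, compared with the vehicle group. The study was conducted by GenScript under an approved IACUC protocol.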

The subject of data set [5] is MDA-MB-231. Kind of data set: Antitumor activity against MCT4 expressing human MDA-MB-231 cells coexpressing luciferase xenografted in SCID mouse assessed as tumor growth inhibition at 100 mg/kg, administered via oral gavage qd measured on day 19. The format is functional. The note with it: MDA-MB-231, po, 456 h, read-out: TGI. The gist of the method: (§2)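 Female SCID mice, right flank injected with 10 × 10^6 MDA-MB-231 cells in 1:1 matrigel-PBS; randomized, n = 6; dosing started at mean tumor volume ~100 mm3; vehicle 10% DMSO in saline. Study ended day 19; tumors excised and weighed; % inhibition = [(C − T)/C] × 100 from mean tumor weights versus vehicle. Mann-Whitney test.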
For orientation: In xenograft studies the graft and the host belong to different species.

Data set [6] deals with Mus musculus. Description: Toxicity in CD-1 mouse assessed as visible toxic effects at 20 mg/kg, ip qd. Type of data set: organism-based. Particulars: in vivo. A digest of the protocol:
as §1

Data set [7] relates to MDA-MB-231. Description: Antitumor activity against MCT4 expressing human MDA-MB-231 cells coexpressing luciferase xenografted in SCID mouse assessed as tumor growth inhibition at 20 mg/kg, ip qd measured on day 19. Type of data set: functional. Particulars: MDA-MB-231, ip, 456 h, read-out: TGI. The gist of the method:
as §2

Data set [8] is described as follows: Permeability across apical side at pH 6.5 to basolateral side at pH 7.4 in human Caco2 cells assessed as compound recovery at 10 uM. Type of data set: ADME, cell-based. The note with it: caco-2, pH 6.5, 10 µM. Background: Caco-2 monolayers are a common model of the intestinal barrier.
Data set [9] in a line: Permeability across basolateral side at pH 6.5 to apical side at pH 7.4 in human Caco2 cells assessed as compound recovery at 10 uM. The format is ADME, cell-based. Particulars: caco-2, pH 6.5, 10 µM.
Data set [10] can be described thus: Antitumor activity against MCT1 expressing mouse GL261 cells coexpressing luc2 syngrafted in C57BL/6 mouse assessed as tumor growth inhibition at 20 mg/kg, ip qd. The note with it: C57BL/6, GL261, ip, read-out: TGI. Type of data set: functional. The gist of the method: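 GL261-luc2 cells (5 × 10^6) in 1:1 matrigel-PBS injected into right flank of C57BL/6 mice (male and female); randomized, n = 6; dosing began at tumor volume 200 mm3; vehicle 10% DMSO in saline. Caliper measurement every 2–3 days, V = ab²/2. At study end tumors excised and weighed; % inhibition = [(C − T)/C] × 100 on mean tumor weights. Mann-Whitney test.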

The subject of data set [11] is Mus musculus. Description: Toxicity in CD-1 mouse assessed as mortality at 100 mg/kg, administered via oral gavage qd. Type of data set: organism-based. Particulars: in vivo. A digest of the protocol: as §1
The test system of data set [12] is Mus musculus. Kind of data set: Toxicity in CD-1 mouse assessed as change in body weight at 100 mg/kg, administered via oral gavage qd. Type of data set: organism-based. The note with it: in vivo. A digest of the protocol: as §1
Data set [13] has as its system Mus musculus. Kind of data set: Toxicity in CD-1 mouse assessed as visible toxic effects at 100 mg/kg, administered via oral gavage qd. The format is organism-based. The note with it: in vivo. A digest of the protocol: as §1
Data set [14] relates to Mus musculus. Kind of data set: Toxicity in CD-1 mouse assessed as change in body weight at 20 mg/kg, ip qd. The format is organism-based. Particulars: in vivo. The gist of the method:
as §1

A short description of data set [15]: Efflux ratio of permeability from basolateral to apical side over apical to basolateral side in human Caco2 cells. The note with it: caco-2. Type of data set: ADME, cell-based.
The test system of data set [16] is MDA-MB-231. Kind of data set: Antitumor activity against MCT4 expressing human MDA-MB-231 cells coexpressing luciferase xenografted in SCID mouse assessed as tumor growth inhibition at 0.5 mg/kg, ip for 5 days per week measured on day 19. The format is functional. The note with it: MDA-MB-231, ip, read-out: TGI. A digest of the protocol:
as §2

A value given as a limit tells only on which side of the number the result lay.

For orientation: IC50 means the concentration that inhibits the measured activity by half. `O=C(O)c1cc2ccc(N3CCCC3)cc2oc1=O`: the IC50 in [1] was more than 250 µM; with MDA-MB-231 [2], more than 250 µM; in [3], 0.38 µM.
As for `CCCN(CCC)c1ccc2cc(C(=O)O)c(=O)oc2c1`, the IC50 is more than 250 µM in data set [1], more than 250 µM in the data set with MDA-MB-231 [2] and 0.45 µM in data set [3].
For the compound `C#CCN(CC#C)c1ccc2cc(C(=O)O)c(=O)oc2c1`, the IC50 in data set [1] is more than 250 µM; in the data set on MDA-MB-231 [2], more than 250 µM; in [3], 0.21 µM.
For `C=CCN(CC=C)c1ccc2cc(C(=O)O)c(=O)oc2c1`, the IC50 was more than 250 µM in data set [1], more than 250 µM with MDA-MB-231 [2] and 0.17 µM in data set [3].
As to `O=C(O)c1cc2ccc(N(Cc3ccccc3)Cc3ccccc3)cc2oc1=O`, the Activity entry with Mus musculus [4], in the data set on Mus musculus [6], in the data set on Mus musculus [11], in the data set with Mus musculus [12], with Mus musculus [13] and with Mus musculus [14] was “Non-toxic” throughout. For the same compound, the inhibition in vivo at 100 mg/kg with MDA-MB-231 [5] was found to be 13%. For the same compound, the IC50 in data set [1] was more than 250 µM; in the data set with MDA-MB-231 [2], 240 µM; in data set [3], 0.09 µM. Moreover, the inhibition in vivo at 20 mg/kg turned out to be 10% in the data set on MDA-MB-231 [7] and 77% in [10]. The figures for the Drug recovery in data set [8] and in [9] were 34% and 55%, respectively. Besides, the Ratio in [15] is 0.2.
`COc1cc2c(c(OC)c1OC)-c1ccc(OC)c(=O)cc1[C@@H](NC(C)=O)CC2` [COLCHICINE]: in [8], the Drug recovery was determined as 75%.
With `COc1cccc2c1C(=O)c1c(O)c3c(c(O)c1C2=O)C[C@@](O)(C(=O)CO)C[C@@H]3O[C@H]1C[C@H](N)[C@H](O)[C@H](C)O1` [DOXORUBICIN], in the data set with MDA-MB-231 [16], the inhibition in vivo at 0.5 mg/kg is 50%.
Take `CC(CCc1ccccc1)NCC(O)c1ccc(O)c(C(N)=O)c1` (stereo not given) [LABETALOL]: the Drug recovery in [8] worked out at 66%; in data set [9], 72%.
As for `CC(C)NCC(O)COc1cccc2ccccc12` (stereo not given) [PROPRANOLOL], the Drug recovery in [8] is 67%; in data set [9], 80%.
As for `CNC(=C[N+](=O)[O-])NCCSCc1ccc(CN(C)C)o1` [RANITIDINE], in [9], the Drug recovery is 85%.
As for `Cn1nnc2c(C(N)=O)ncn2c1=O` [TEMOZOLOMIDE], the inhibition in vivo at 20 mg/kg in data set [10] is 81%.
